Laboratory results published in ChEMBL document CHEMBL1130075, “(2-Methyl-5-(methylsulfonyl)benzoyl)guanidine Na+/H+ antiporter inhibitors” (J Med Chem, 1997).

Target: Sodium/hydrogen exchanger (Oryctolagus cuniculus, UniProt P23791+P50482+P26432)
Experiment: Inhibition of 5-N-(ethyl isopropyl)-amiloride[EIPA]-sensitive Na+ uptake into acidified rabbit erythrocytes.
Format: functional
Method in brief: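 Rabbit blood (heparinized) red cells, washed, acidified in pH 6.2 KCl buffer with ouabain, 10 min 37 °C; internal pH clamped with 200 μM DIDS and 1 mM acetazolamide, 30 min 37 °C. Uptake 5 min at 37 °C in pH 8.0 buffer with 10 mM NaCl plus ²²Na tracer, 1% DMSO. Triplicates; counts with 10 μM EIPA subtracted; IC50 by nonlinear fit.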

SMILES | IC50 [nM]
COc1cc(C)c(C(=O)N=C(N)N)cc1S(C)(=O)=O | 16
Cc1c(C(=O)N=C(N)N)cc(S(C)(=O)=O)c(Cl)c1Cl | 29
Cc1cc(N2CCCC2)c(S(C)(=O)=O)cc1C(=O)N=C(N)N | 11
CCCc1cc(C)c(C(=O)N=C(N)N)cc1S(C)(=O)=O | 5.7
Cc1cc(Sc2cccc(Cl)c2)c(S(C)(=O)=O)cc1C(=O)N=C(N)N | 37
Cc1cc(-c2ccco2)c(S(C)(=O)=O)cc1C(=O)N=C(N)N | 16
Cc1c(C(=O)N=C(N)N)cc(S(C)(=O)=O)c(Cl)c1C | 58
Cc1cc(-c2ccc(Cl)cc2Cl)c(S(C)(=O)=O)cc1C(=O)N=C(N)N | 42
Cc1cc(O)c(S(C)(=O)=O)cc1C(=O)N=C(N)N | 220
Cc1cc(N2CCC(N)CC2)c(S(C)(=O)=O)cc1C(=O)N=C(N)N | 9.8
Cc1cc(Oc2cncc(Cl)c2)c(S(C)(=O)=O)cc1C(=O)N=C(N)N | 14
CCc1cc(Oc2cccnc2)c(S(C)(=O)=O)cc1C(=O)N=C(N)N | 27
Cc1ccc(C(=O)N=C(N)N)cc1S(C)(=O)=O | 210
Cc1ccc(-c2ccc(C(=O)N=C(N)N)cc2S(C)(=O)=O)cc1 | 100
Cc1cc(Nc2ncccn2)c(S(C)(=O)=O)cc1C(=O)N=C(N)N | 8.3
Cc1cc(C2CCC2)c(S(C)(=O)=O)cc1C(=O)N=C(N)N | 8.2
CCCCCc1cc(C)c(C(=O)N=C(N)N)cc1S(C)(=O)=O | 27
Cc1cc(Oc2ccccc2Cl)c(S(C)(=O)=O)cc1C(=O)N=C(N)N | 14
CS(=O)(=O)c1cc(C(=O)N=C(N)N)ccc1C#N | 140
CCC(C)c1cc(C)c(C(=O)N=C(N)N)cc1S(C)(=O)=O (configuration not stated) | 8
CS(=O)(=O)c1cc(C(=O)N=C(N)N)c(N)cc1N1CCCC(O)C1 (configuration not stated) | 160
Cc1c(C(=O)N=C(N)N)cc(S(C)(=O)=O)cc1-n1cccc1 | 100

SMILES | IC50 [nM]
CS(=O)(=O)c1cc(C(=O)N=C(N)N)c(Cl)cc1Oc1cccnc1 | 52
Cc1cc(-n2cnc3ccccc32)c(S(C)(=O)=O)cc1C(=O)N=C(N)N | 100
Cc1cc(Oc2ccc(Cl)cc2)c(S(C)(=O)=O)cc1C(=O)N=C(N)N | 13
Cc1cc(Sc2ccncc2)c(S(C)(=O)=O)cc1C(=O)N=C(N)N | 13
Cc1cn(-c2cc(C)c(C(=O)N=C(N)N)cc2S(C)(=O)=O)cn1 | 28
Cc1c(C(=O)N=C(N)N)ccc(Cl)c1S(C)(=O)=O | 130
CCc1cc(Cl)c(S(C)(=O)=O)cc1C(=O)N=C(N)N | 63
CS(=O)(=O)c1cc(C(=O)N=C(N)N)ccc1C1CCCCC1 | 340
CCc1cc(C)c(C(=O)N=C(N)N)cc1S(C)(=O)=O | 4.8
Cc1cc(Sc2ccccc2Cl)c(S(C)(=O)=O)cc1C(=O)N=C(N)N | 14
Cc1cc(-c2ccc(Cl)cc2)c(S(C)(=O)=O)cc1C(=O)N=C(N)N | 45
Cc1cc(Nc2ccccc2)c(S(C)(=O)=O)cc1C(=O)N=C(N)N | 21
CS(=O)(=O)c1cc(C(=O)N=C(N)N)c(F)cc1F | 630
Cc1cc(OCc2ccccc2)c(S(C)(=O)=O)cc1C(=O)N=C(N)N | 28
Cc1cc(-n2ccc(=O)cc2)c(S(C)(=O)=O)cc1C(=O)N=C(N)N | 75
CS(=O)(=O)c1cc(C(=O)N=C(N)N)ccc1-n1ccc(=O)cc1 | 710
CCOc1cc(C)c(C(=O)N=C(N)N)cc1S(C)(=O)=O | 19
Cc1ccc(S(C)(=O)=O)cc1C(=O)N=C(N)N | 150
Cc1cc(Cl)c(S(C)(=O)=O)cc1C(=O)N=C(N)N | 25
CSc1cc(C)c(C(=O)N=C(N)N)cc1S(C)(=O)=O | 6
Cc1cc(OC(C)C)c(S(C)(=O)=O)cc1C(=O)N=C(N)N | 19
Cc1cc(N2CCCCC2)c(S(C)(=O)=O)cc1C(=O)N=C(N)N | 21

SMILES | IC50 [nM]
CCc1cc(OC)c(S(C)(=O)=O)cc1C(=O)N=C(N)N | 30
CS(=O)(=O)c1cc(C(=O)N=C(N)N)c(Cl)cc1Cl | 140
Cc1cc(Oc2cccnc2)c(S(C)(=O)=O)cc1C(=O)N=C(N)N | 8.8
Cc1c(C(=O)N=C(N)N)cc(S(C)(=O)=O)c(Cl)c1[N+](=O)[O-] | 44
CCSc1cc(C)c(C(=O)N=C(N)N)cc1S(C)(=O)=O | 5.9
Cc1cc(OC2CCCCC2)c(S(C)(=O)=O)cc1C(=O)N=C(N)N | 37
Cc1cc(-n2cccn2)c(S(C)(=O)=O)cc1C(=O)N=C(N)N | 25
COc1cc(Cl)c(C(=O)N=C(N)N)cc1S(C)(=O)=O | 40
CS(=O)(=O)c1cc(C(=O)N=C(N)N)c(Cl)cc1N1CCC(N)CC1 | 20
CS(=O)(=O)c1cc(C(=O)N=C(N)N)c(N)cc1N1CCCCC1 | 190
CS(=O)(=O)c1cc(C(=O)N=C(N)N)ccc1Oc1cccnc1 | 76
CS(=O)(=O)c1cc(C(=O)N=C(N)N)ccc1N1CCCC(O)C1 (configuration not stated) | 65
Cc1cc(OC(C)(C)C)c(S(C)(=O)=O)cc1C(=O)N=C(N)N | 9.4
COc1ccc(C(=O)N=C(N)N)cc1S(C)(=O)=O | 270
Cc1cc(N2CCCC(O)C2)c(S(C)(=O)=O)cc1C(=O)N=C(N)N (configuration not stated) | 30
Cc1cc(Sc2ccc(Cl)cc2)c(S(C)(=O)=O)cc1C(=O)N=C(N)N | 19
Cc1cc(-c2cc(C(F)(F)F)cc(C(F)(F)F)c2)c(S(C)(=O)=O)cc1C(=O)N=C(N)N | 2800
Cc1ccc(-c2cc(C)c(C(=O)N=C(N)N)cc2S(C)(=O)=O)cc1 | 25
CS(=O)(=O)c1cc(C(=O)N=C(N)N)ccc1N1CCCCC1 | 130
Cc1c(C(=O)N=C(N)N)ccc(Oc2cccnc2)c1S(C)(=O)=O | 2200
CS(=O)(=O)c1cc(C(=O)N=C(N)N)c(N)cc1Cl | 130
Cc1cc(Oc2cccc(Cl)c2)c(S(C)(=O)=O)cc1C(=O)N=C(N)N | 21

SMILES | IC50 [nM]
Cc1cc(Br)c(S(C)(=O)=O)cc1C(=O)N=C(N)N | 12
CCc1cc(-n2ccc(=O)cc2)c(S(C)(=O)=O)cc1C(=O)N=C(N)N | 930
Cc1cc(Nc2ccccn2)c(S(C)(=O)=O)cc1C(=O)N=C(N)N | 9.2
CS(=O)(=O)c1cc(C(=O)N=C(N)N)ccc1Br | 180
CS(=O)(=O)c1cc(C(=O)N=C(N)N)ccc1Cl | 380
Cc1cc(SC(C)(C)C)c(S(C)(=O)=O)cc1C(=O)N=C(N)N | 22
COc1cc(N2CCC(N)CC2)c(S(C)(=O)=O)cc1C(=O)N=C(N)N | 73
Cc1cc(-n2ccnc2C)c(S(C)(=O)=O)cc1C(=O)N=C(N)N | 29
CS(=O)(=O)c1cc(C(=O)N=C(N)N)c(Cl)cc1-n1ccnc1 | 130
Cc1c(C(=O)N=C(N)N)cc(S(C)(=O)=O)c(-n2ccnc2)c1C | 290
Cc1cc(-c2cc(Cl)cc(Cl)c2)c(S(C)(=O)=O)cc1C(=O)N=C(N)N | 130
Cc1cc(-c2ccc(F)cc2)c(S(C)(=O)=O)cc1C(=O)N=C(N)N | 36
Cc1cc(Nc2cccc(Cl)c2)c(S(C)(=O)=O)cc1C(=O)N=C(N)N | 33
Cc1c(C(=O)N=C(N)N)cc(S(C)(=O)=O)c(Oc2cccnc2)c1C | 23
CCc1cc(N2CCC(O)CC2)c(S(C)(=O)=O)cc1C(=O)N=C(N)N | 41
CS(=O)(=O)c1cc(C(=O)N=C(N)N)c(Cl)cc1Nc1ncccn1 | 49
CS(=O)(=O)c1cc(C(=O)N=C(N)N)c(N2CCCCC2)cc1N1CCCCC1 | 1000
Cc1cc(C#N)c(S(C)(=O)=O)cc1C(=O)N=C(N)N | 70
Cc1cc(C(F)(F)F)c(S(C)(=O)=O)cc1C(=O)N=C(N)N | 37
CCN(CC)Cc1cc(Br)c(S(C)(=O)=O)cc1C(=O)N=C(N)N | 9500
Cc1cc(N)c(S(C)(=O)=O)cc1C(=O)N=C(N)N | 16
CCc1cc(N2CCCCC2)c(S(C)(=O)=O)cc1C(=O)N=C(N)N | 25

SMILES | IC50 [nM]
Cc1c(C(=O)N=C(N)N)cc(S(C)(=O)=O)c(C)c1C | 55
Cc1cc(Oc2ccccc2)c(S(C)(=O)=O)cc1C(=O)N=C(N)N | 10
CS(=O)(=O)c1cc(C(=O)N=C(N)N)ccc1N1CCC(N)CC1 | 160
CS(=O)(=O)c1cc(C(=O)N=C(N)N)ccc1Oc1cncc(Cl)c1 | 75
Cc1cc(F)c(S(C)(=O)=O)cc1C(=O)N=C(N)N | 44
Cc1cc(Br)c(C(=O)N=C(N)N)cc1S(C)(=O)=O | 70
Cc1cc(-c2ccccc2)c(S(C)(=O)=O)cc1C(=O)N=C(N)N | 19
CS(=O)(=O)c1cc(C(=O)N=C(N)N)ccc1-n1ccnc1 | 150
Cc1cc(C2CCCCC2)c(S(C)(=O)=O)cc1C(=O)N=C(N)N | 22
Cc1cc(OC2CCCC2)c(S(C)(=O)=O)cc1C(=O)N=C(N)N | 27
Cc1cc(C)c(S(C)(=O)=O)cc1C(=O)N=C(N)N | 11
Cc1c(C(=O)N=C(N)N)cc(S(C)(=O)=O)c(C#N)c1C | 370
CCc1cc(Br)c(S(C)(=O)=O)cc1C(=O)N=C(N)N | 41
Cc1cc(Sc2ccccc2)c(S(C)(=O)=O)cc1C(=O)N=C(N)N | 14
Cc1cc(SC(C)C)c(S(C)(=O)=O)cc1C(=O)N=C(N)N | 12
Cc1cc(C(C)C)c(S(C)(=O)=O)cc1C(=O)N=C(N)N | 2
Cc1cc(N2CCN(c3ncccn3)CC2)c(S(C)(=O)=O)cc1C(=O)N=C(N)N | 27
CS(=O)(=O)c1cc(C(=O)N=C(N)N)c(Cl)cc1N1CCCC(O)C1 (configuration not stated) | 60
Cc1cc(-n2ccnc2)c(S(C)(=O)=O)cc1C(=O)N=C(N)N | 23
